Assay outcomes deposited in PubChem by Johns Hopkins Ion Channel Center.
MrgX1 PAM – human MrgX1 positive allosteric modulation, primary screen; hit rate 0.63% among 310,000; AID 588675; MrgX1-HEK293, Fluo-4 calcium flux, FDSS; stronger effect = higher value; B-score at 10 µM;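 active = plate-corrected calcium response at least 3 library SD above typical, normal starting fluorescence, not activating the receptor alone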;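 also: compound read alongside a low EC10 to EC30 dose of BAM8-22 agonist; peak minus trough fluorescence over baseline measured at the second addition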
Target sequence (Q96LB2 whole entry, looked up): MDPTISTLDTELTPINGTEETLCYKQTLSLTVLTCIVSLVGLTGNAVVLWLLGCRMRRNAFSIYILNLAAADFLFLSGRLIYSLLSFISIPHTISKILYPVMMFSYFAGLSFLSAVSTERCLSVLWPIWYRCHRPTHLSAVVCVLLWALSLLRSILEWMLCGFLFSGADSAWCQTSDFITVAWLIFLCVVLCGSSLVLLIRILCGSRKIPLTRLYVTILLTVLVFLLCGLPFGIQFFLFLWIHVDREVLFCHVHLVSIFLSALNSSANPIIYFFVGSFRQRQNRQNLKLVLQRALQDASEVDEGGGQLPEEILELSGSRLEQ
RGS4 inh – human RGS4 inhibition. HEK293 M3R/RGS4 inducible, Fluo-4 calcium flux; stronger effect = higher value; triggered by carbachol at its EC20. B-score at 10 µM. hit rate 0.45% among 310,000;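 active = B-score, a plate-corrected calcium signal, over three deviations above library mean, with baseline fluorescence within five deviations of library mean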;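 also: RGS4 expression induced by doxycycline in cells with stable M3 receptor; B-score is computed from the integrated fluorescence ratio over baseline after carbachol; higher B-score means a larger calcium signal and so more RGS4 inhibition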
Target sequence (P49798 whole entry, looked up): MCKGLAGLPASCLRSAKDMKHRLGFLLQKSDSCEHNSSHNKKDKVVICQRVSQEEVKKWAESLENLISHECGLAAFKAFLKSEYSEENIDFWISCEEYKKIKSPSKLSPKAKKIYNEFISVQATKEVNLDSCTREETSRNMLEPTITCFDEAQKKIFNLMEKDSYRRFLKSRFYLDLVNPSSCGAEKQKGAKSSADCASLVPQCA
RGS4 act – potentiators or activators of RGS4; AID 463111; hit rate 0.92% among 310,000; HEK293 M3R/inducible RGS4, carbachol calcium flux Fluo4; stronger effect = lower value; B-score at 10 µM;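 active = B-score of the integrated calcium signal more than 4 SD below the library mean, with starting fluorescence not abnormally high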;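 also: negative B-score means reduced calcium response which marks RGS4 activation or potentiation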
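test system = HEK293 cells with stable M3R and inducible RGS4 | schedule = recording 10 s baseline at 1 Hz, 100 s post-agonist | technique = Fluo4-AM (2 µM) calcium-flux fluorescence, kinetic read | measure = Agonist-evoked peak-minus-minimum fluorescence over baseline, integrated ratio, B score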
MrgX1 agonist – human MrgX1 receptor agonism, primary screen | Q96LB2 | hit rate 0.44% among 310,000 | MrgX1-HEK293 cells, Fluo-4 calcium fluorescence, agonist mode; stronger effect = higher value | B-score at 10 µM;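 active = calcium response B-score plate-corrected fluorescence ratio at least 3 library SD, with starting fluorescence B-score inside 5 SD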
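Material – MrgX1-expressing HEK293 cells · Input – 15,000 cells seeded per well · Dosing – compound as first of three additions · Times – overnight seeding, then 1 h dark dye loading · Measured by – kinetic Fluo-4 NW fluorescence of intracellular calcium · Read-out – B-scored fluorescence response ratio · Benchmarks – positive and negative control wells on each plate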
MrgX1 antag – blocks BAM8-22 activation of human MrgX1 receptor. hit rate 1.3% among 310,000. Q96LB2. MRGX1-HEK293 calcium flux, Fluo-4, BAM8-22 antagonism; stronger effect = lower value. B-score at 10 µM;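 active = calcium-response B-score plate-corrected more than 3 library SD below zero, starting fluorescence within 5 deviations, no agonist response on first addition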;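 also: peak minus trough fluorescence over baseline after final BAM8-22 challenge near maximal dose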
MrgX1 ag confirm – human MrgX1 agonism, re-confirmation screen | shares compounds with MrgX1 agonist | MrgX1-HEK293, Fluo-4 calcium fluorescence, FDSS | activation, % at 10 µM | hit rate 78% among 600;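 active = calcium signal rise, corrected for plate position, at least 3 library SD high, with starting brightness within 5 such deviations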
HEK293 Ca flux – MrgX1 antagonist counter-screen hit in parental HEK293 cells | shares compounds with MrgX1 antag | Fluo-4 calcium fluorescence, FDSS | fluorescence ratio F(max-min)/F0 at 10 µM | hit rate 2% among 4,000;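 active = duplicate-averaged calcium fluorescence ratio at least three times the standard deviation of buffer wells, a nonspecific response in parental cells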
HEK293 Ca counter – MrgX1 allosteric activator counter-screen hit in parental HEK293 cells. shares compounds with MrgX1 antag. parental HEK293 calcium flux, Fluo-4 fluorescence ratio; stronger effect = higher value. fluorescence ratio F(max-min)/F0 at 10 µM. hit rate 0.4% among 4,000;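 active = calcium fluorescence ratio, averaged over duplicates, at least 3 SD of the buffer-well ratio, meaning a nonspecific response in receptor-free cells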;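 also: untransfected parental HEK293 lacking MrgX1 used as counterscreen for MrgX1 allosteric activators; fluorescence change taken during the second addition on a kinetic imager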
HEK293 Ca cntr2 – activity in parental HEK293 cells lacking MrgX1 receptor. shares compounds with MrgX1 antag. Fluo-4 calcium fluorescence (FDSS); stronger effect = higher value. fluorescence ratio F(max-min)/F0 at 10 µM. hit rate 8.7% among 4,000. AID 624115;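 active = calcium fluorescence ratio at least three times the spread of buffer wells, meaning a non-specific response in parental cells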
Numbers without * were called inactive; i = inactive; nt = no result given. Sampled rows, rich in hits. Any-hit rate of the full collection: about 3.5%.

SMILES	MrgX1 PAM	RGS4 inh	RGS4 act	MrgX1 agonist	MrgX1 antag	MrgX1 ag confirm	HEK293 Ca flux	HEK293 Ca counter	HEK293 Ca cntr2
CCc1ccc(CNc2ccc3c(c2)ncn3CC)cc1	i	i	i	30*	i	166%*	i	i	i
Cc1ccccc1NC(=O)CN1CCOCC1	i	i	i	35*	i	i	i	i	i
Cc1nn(Cc2ccccc2)c2c1C(c1cccc(Cl)c1)C(C#N)=C(N)O2 (stereo not drawn)	i	i	i	35*	i	174%*	i	i	47*
CC(C)N(C(C)C)S(=O)(=O)c1ccc(NC(=O)c2cnccn2)cc1	i	i	i	i	i	nt	nt	nt	nt
COc1ccccc1N=C1NC(=O)/C(=C/c2ccc(N(C)C)cc2)S1	i	i	i	65*	i	i	0.22*	i	128*
Cc1ccc(-c2ccc(/C=N\NC(=O)c3cc4c(ccc5ccccc54)o3)o2)cc1[N+](=O)[O-]	i	i	i	i	i	nt	nt	nt	nt
COc1ccccc1N(CC(=O)NC1CC2CCC1C2)S(=O)(=O)c1ccc(C)cc1 (stereo not drawn)	i	i	i	i	i	nt	nt	nt	nt
O=C1/C(=C/c2ccc(O)cc2)COc2ccccc21	i	i	i	i	i	nt	nt	nt	nt
Cc1cccc(N2CCN(C(=O)c3ccc4c(c3)OCCO4)CC2)c1C	i	i	i	i	i	nt	nt	nt	nt
CCCCNC(=S)Nc1cccc(C(C)=O)c1	i	i	i	i	i	nt	nt	nt	nt
Cc1cc[n+](-c2[nH]c(=O)sc2/C=N/NC([S-])=Nc2ccccc2)cc1	i	i	i	i	i	nt	nt	nt	nt
Nc1ncccc1OCc1ccc(Cl)c(Cl)c1	i	i	i	41*	i	172%*	i	i	i
Cc1ccc(-c2n[nH]c(Cc3ccccc3)n2)cc1	i	i	i	28*	i	97%*	i	i	i
COc1cccc(/C=C(\C#N)c2nc3ccccc3[nH]2)c1OCC(=O)O	i	i	i	i	i	nt	nt	nt	nt
O=C(CSc1ncnc2ccccc12)c1cccs1	i	i	i	29*	i	i	i	i	i
COc1ccc(S(=O)(=O)Nc2c(O)ccc3ccccc23)cc1OC	i	i	i	27*	i	i	i	i	i
CCOc1cc(/C=C2\CN(C)C/C(=C\c3ccc(O)c(OCC)c3)C2=O)ccc1O	i	i	i	i	i	nt	nt	nt	nt
COc1ccc(N(CC(=O)NC2CC3CCC2C3)S(=O)(=O)c2ccc(C)c([N+](=O)[O-])c2)cc1 (stereo not drawn)	i	i	i	i	i	nt	nt	nt	nt
COc1ccc(OCCn2c(N)nc3ccccc32)cc1	i	i	i	30*	i	153%*	i	i	i
Cc1nnc(NC(=O)c2sc3nc(-c4cccs4)cc(C(F)(F)F)c3c2N)s1	i	i	i	31*	i	299%*	0.3*	i	63*
Cc1onc(-c2ccccc2)c1C(=O)NNC(=S)NC(=O)c1ccc2c(c1)OCO2	i	i	i	77*	i	412%*	i	i	104*
C=CCNc1ncnc2c1[nH]c1ccc(Cl)cc12	i	i	i	65*	i	353%*	i	i	59*
COc1cc(Br)cc(/C=N/NC(=O)Cc2ccccc2)c1O	i	i	i	i	i	nt	nt	nt	nt
Nc1nc2ccccc2n1Cc1ccc(Cl)c(Cl)c1	i	i	i	36*	i	164%*	i	i	i
CCOC(=O)c1cnc2c(OC)cccc2c1N1CC(C)CC(C)C1 (stereo not drawn)	i	i	i	28*	i	i	i	i	i
